Test results reported in article PMC12100521 (Chemical Science, 2025).
Values joined by “and” are separate entries in the source; they are usually repeats but may differ in a detail not shown here. Identical values can stand only once.

How the values were obtained:
[1] = test system: CYP125MRCA; assay: UV-Vis spin-state; type: binding; conditions: 30 °C, enzyme ~2 μM
[2] = target: CYP125MRCA; assay: UV-Vis difference-spectrum substrate titration; type: binding; conditions: read-out: Kd (Hill model), Table 1
[3] = test system: CYP125MRCA; assay: In vitro oxidation assay, spinach ferredoxin/ferredoxin reductase/NADPH, GC-MS; type: biochemical; conditions: substrate 100 μM, enzyme 2 μM, 20 h, room temperature
[4] = target: CYP125A1; conditions: read-out: Kd CYP125A1; cited from earlier work
[5] = test system: CYP125MRCAAlt; assay: UV-Vis spin-state shift binding screen after imidazole treatment; conditions: enzyme pre-treated with imidazole (~1.3 mM)
[6] = target: MmarCYP125A7; conditions: cited from earlier work
[7] = test system: CYP125MRCAAlt; assay: In vitro oxidation assay, spinach ferredoxin/ferredoxin reductase/NADPH, GC-MS; type: biochemical; conditions: reconstituted spinach ferredoxin/reductase/NADPH system
Procedure, shortened: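 Enzyme (2 μM in the method text) and substrate (100 μM) were equilibrated 3 min at room temperature in oxygenated 50 mM Tris, pH 7.4. Added G6P (5 mM), G6PDH (0.7 U/mL), ferredoxin (4 μM), reductase (0.2 U/mL) and catalase (0.03 mg/mL), then NADPH (1 mM). Ran 20 h, quenched with HCl, octanoic acid internal standard, ethyl acetate extraction, BSTFA/TMCS derivatisation, products assigned by mass spectra and retention times.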

[8] = test system: Mtb CYP125A1; conditions: cited from earlier work
[9] = test system: CYP125MRCA; type: biochemical; conditions: 1 : 1 mixture of substrates
[10] = test system: CYP125A1; conditions: cited from earlier work
[11] = test system: CYP125A1, CYP125A6 and CYP125A7; conditions: cited from earlier work

Compound | Substrate-induced shift of the Soret band (LS to HS) [1] | Kd [2] | Oxidation by CYP125MRCA (products by GC-MS) [3] | Binding detected by shift back to HS peak [5] | also measured
CC(C)CCC[C@@H](C)[C@H]1CC[C@H]2[C@@H]3C[C@@H]4O[C@@]45C[C@@H](O)CC[C@]5(C)[C@H]3CC[C@]12C [5,6α-epoxycholesterol] | Complete or near-complete spin-state shifts |  |  |  | 
CC(C)CCC[C@@H](C)[C@H]1CC[C@H]2[C@@H]3C(=O)C=C4C[C@@H](O)CC[C@]4(C)[C@H]3CC[C@]12C [7-ketocholesterol] | Complete or near-complete spin-state shifts |  |  |  | 
CC(C)CCC[C@@H](C)[C@H]1CC[C@H]2[C@@H]3[C@H](O)C=C4C[C@@H](O)CC[C@]4(C)[C@H]3CC[C@]12C [7α-hydroxycholesterol] | Complete or near-complete spin-state shifts |  |  |  | 
CC(C)CCC[C@@H](C)[C@H]1CC[C@H]2[C@@H]3[C@@H](O)C=C4C[C@@H](O)CC[C@]4(C)[C@H]3CC[C@]12C [7β-hydroxycholesterol] | Complete or near-complete spin-state shifts |  |  |  | 
CC(C)[C@H](C)CC[C@@H](C)[C@H]1CC[C@H]2[C@@H]3CC=C4C[C@@H](O)CC[C@]4(C)[C@H]3CC[C@]12C [campesterol] | complete shift of the Soret band to the high spin peak at ∼391 nm | 4.19 ± 0.05 µM | able to effectively oxidise |  | 
CC(C)CCC[C@@H](C)[C@H]1CC[C@H]2[C@@H]3CCC4=CC(=O)CC[C@]4(C)[C@H]3CC[C@]12C [cholest-4-en-3-one] | completely shift the Soret band to ∼390 nm | 0.85 ± 0.02 µM | able to oxidise | found to bind | Kd [4]: 1.18 ± 0.11 µM; Kd [6]: 0.7 ± 0.4 µM
CC(C)CCC[C@@H](C)[C@H]1CC[C@H]2[C@@H]3CC=C4C[C@@H](O)CC[C@]4(C)[C@H]3CC[C@]12C [cholesterol] | completely shift the Soret band to ∼390 nm | 2 ± 0.05 µM | able to oxidise and 26-cholestenoic acid being the major product | found to bind | Kd [4]: 0.11 ± 0.06 µM; Oxidation by CYP125MRCAAlt (products by GC-MS) [7]: able to oxidise cholesterol, albeit with a lower efficiency and 26-hydroxycholesterol being the major product; Preference for cholesterol over sitosterol [8]: 1.8 fold
CC(C)=CCC[C@@H](C)[C@H]1CC[C@H]2[C@@H]3CC=C4C[C@@H](O)CC[C@]4(C)[C@H]3CC[C@]12C [desmosterol] | minimal perturbations of the heme centre |  |  |  | 
CC(C)[C@@H](C)/C=C/[C@@H](C)[C@H]1CC[C@H]2C3=CC=C4C[C@@H](O)CC[C@]4(C)[C@H]3CC[C@]12C [ergosterol] | minimal perturbations of the heme centre |  |  |  | 
CC[C@H](CC[C@@H](C)[C@H]1CC[C@H]2[C@@H]3CCC4=CC(=O)CC[C@]4(C)[C@H]3CC[C@]12C)C(C)C [stigmast-4-en-3-one] | complete shift of the Soret band to the high spin peak at ∼391 nm | 1.61 ± 0.11 µM |  | found to bind | Preference for stigmast-4-en-3-one versus cholest-4-en-3-one [9]: 3.2 fold
CC[C@H](/C=C/[C@@H](C)[C@H]1CC[C@H]2[C@@H]3CC=C4C[C@@H](O)CC[C@]4(C)[C@H]3CC[C@]12C)C(C)C [stigmasterol] | complete shift of the Soret band to the high spin peak at ∼391 nm | 2.04 ± 0.12 µM |  |  | 
C=C1CC[C@H](O)C/C1=C/C=C1\CCC[C@]2(C)[C@@H]([C@H](C)CCCC(C)C)CC[C@@H]12 [vitamin D3, cholecalciferol] | complete shift in the Soret band to HS | 1.6 ± 0.22 µM | oxidised by CYP125MRCA into four hydroxylation products and one partially underivatised alcohol product | found to bind | Oxidation of vitamin D3 by CYP125A1 [10]: does not oxidise; Spectral shift in the Soret band [11]: does not induce a spectral shift in the Soret band; Oxidation by CYP125MRCAAlt (products by GC-MS) [7]: No 25- or 26-hydroxylation activity
